{"source": "ChEMBL document CHEMBL1152695", "about": "“Development of 3-substituted-1H-indole derivatives as NR2B/NMDA receptor antagonists” (Bioorg Med Chem, 2009)", "key": {"Mus musculus [1]": {"tested_on": "Mus musculus", "test": "Anticonvulsant activity in ip dosed DBA/2 mouse assessed as inhibition of auditory stimulation-induced clonic seizures administered 30 mins before auditory stimulation", "type": "functional", "details": "DBA/2, ip", "how_it_was_run": "(§1)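 DBA/2 mice (8–12 g, 22–25 days old), either sex, groups of 10. Given ip in 50% DMSO/50% saline at 0.1 mL/10 g, 30 min before testing. After 60 s habituation under a dome, sound (12–16 kHz, 109 dB) applied for 60 s or until tonic extension. Latency and incidence of each seizure phase scored.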"}, "[2]": {"target": "Glutamate receptor ionotropic, NMDA 2B (Rattus norvegicus, UniProt Q00960)", "sequence (Q00960 whole entry)": "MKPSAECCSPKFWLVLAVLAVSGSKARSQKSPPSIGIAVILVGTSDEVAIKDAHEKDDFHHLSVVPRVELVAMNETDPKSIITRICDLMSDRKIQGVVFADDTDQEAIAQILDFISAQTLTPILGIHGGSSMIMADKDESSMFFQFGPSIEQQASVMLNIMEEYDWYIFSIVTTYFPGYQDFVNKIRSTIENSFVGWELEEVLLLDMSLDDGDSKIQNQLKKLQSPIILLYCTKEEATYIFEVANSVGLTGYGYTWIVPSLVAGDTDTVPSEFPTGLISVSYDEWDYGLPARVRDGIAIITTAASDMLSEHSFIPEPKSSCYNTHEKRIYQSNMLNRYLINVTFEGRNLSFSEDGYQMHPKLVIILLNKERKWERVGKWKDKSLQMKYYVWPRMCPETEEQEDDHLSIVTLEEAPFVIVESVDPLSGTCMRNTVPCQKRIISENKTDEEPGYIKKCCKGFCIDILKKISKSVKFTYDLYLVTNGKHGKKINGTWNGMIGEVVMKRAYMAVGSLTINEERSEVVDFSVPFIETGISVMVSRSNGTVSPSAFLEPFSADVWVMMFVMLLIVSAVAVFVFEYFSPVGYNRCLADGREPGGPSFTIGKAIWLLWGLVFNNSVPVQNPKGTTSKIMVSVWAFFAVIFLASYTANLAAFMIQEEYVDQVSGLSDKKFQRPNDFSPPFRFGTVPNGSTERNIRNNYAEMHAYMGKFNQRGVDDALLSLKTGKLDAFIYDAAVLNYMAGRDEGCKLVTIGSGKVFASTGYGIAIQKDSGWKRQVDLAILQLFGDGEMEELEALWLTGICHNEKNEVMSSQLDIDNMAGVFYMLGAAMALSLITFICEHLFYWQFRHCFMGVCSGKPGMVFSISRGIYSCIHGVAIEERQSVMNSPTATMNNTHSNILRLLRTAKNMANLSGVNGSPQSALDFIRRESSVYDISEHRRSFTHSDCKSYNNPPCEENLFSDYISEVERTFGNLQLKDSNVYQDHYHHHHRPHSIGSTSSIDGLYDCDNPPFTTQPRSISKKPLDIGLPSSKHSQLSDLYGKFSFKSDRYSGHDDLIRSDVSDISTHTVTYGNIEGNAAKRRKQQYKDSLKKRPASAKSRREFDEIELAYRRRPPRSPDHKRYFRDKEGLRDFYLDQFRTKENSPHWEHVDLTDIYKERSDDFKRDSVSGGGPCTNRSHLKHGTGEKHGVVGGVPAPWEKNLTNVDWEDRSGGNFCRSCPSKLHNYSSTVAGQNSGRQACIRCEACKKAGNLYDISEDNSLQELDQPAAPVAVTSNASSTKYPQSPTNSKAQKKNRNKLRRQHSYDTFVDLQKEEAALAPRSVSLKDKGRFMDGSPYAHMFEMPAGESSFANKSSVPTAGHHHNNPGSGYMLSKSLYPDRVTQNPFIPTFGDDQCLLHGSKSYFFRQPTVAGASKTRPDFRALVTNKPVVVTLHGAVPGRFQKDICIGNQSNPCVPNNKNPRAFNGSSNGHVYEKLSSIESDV", "test": "Displacement of [3H]ifenprodil from NMDA NR2B receptor in Wistar rat cerebral cortex membrane", "type": "tissue-based"}, "[3]": {"target": "Glutamate receptor ionotropic, NMDA 2B (Rattus norvegicus) (UniProt Q00960)", "sequence (Q00960 27-1482 limits assumed)": "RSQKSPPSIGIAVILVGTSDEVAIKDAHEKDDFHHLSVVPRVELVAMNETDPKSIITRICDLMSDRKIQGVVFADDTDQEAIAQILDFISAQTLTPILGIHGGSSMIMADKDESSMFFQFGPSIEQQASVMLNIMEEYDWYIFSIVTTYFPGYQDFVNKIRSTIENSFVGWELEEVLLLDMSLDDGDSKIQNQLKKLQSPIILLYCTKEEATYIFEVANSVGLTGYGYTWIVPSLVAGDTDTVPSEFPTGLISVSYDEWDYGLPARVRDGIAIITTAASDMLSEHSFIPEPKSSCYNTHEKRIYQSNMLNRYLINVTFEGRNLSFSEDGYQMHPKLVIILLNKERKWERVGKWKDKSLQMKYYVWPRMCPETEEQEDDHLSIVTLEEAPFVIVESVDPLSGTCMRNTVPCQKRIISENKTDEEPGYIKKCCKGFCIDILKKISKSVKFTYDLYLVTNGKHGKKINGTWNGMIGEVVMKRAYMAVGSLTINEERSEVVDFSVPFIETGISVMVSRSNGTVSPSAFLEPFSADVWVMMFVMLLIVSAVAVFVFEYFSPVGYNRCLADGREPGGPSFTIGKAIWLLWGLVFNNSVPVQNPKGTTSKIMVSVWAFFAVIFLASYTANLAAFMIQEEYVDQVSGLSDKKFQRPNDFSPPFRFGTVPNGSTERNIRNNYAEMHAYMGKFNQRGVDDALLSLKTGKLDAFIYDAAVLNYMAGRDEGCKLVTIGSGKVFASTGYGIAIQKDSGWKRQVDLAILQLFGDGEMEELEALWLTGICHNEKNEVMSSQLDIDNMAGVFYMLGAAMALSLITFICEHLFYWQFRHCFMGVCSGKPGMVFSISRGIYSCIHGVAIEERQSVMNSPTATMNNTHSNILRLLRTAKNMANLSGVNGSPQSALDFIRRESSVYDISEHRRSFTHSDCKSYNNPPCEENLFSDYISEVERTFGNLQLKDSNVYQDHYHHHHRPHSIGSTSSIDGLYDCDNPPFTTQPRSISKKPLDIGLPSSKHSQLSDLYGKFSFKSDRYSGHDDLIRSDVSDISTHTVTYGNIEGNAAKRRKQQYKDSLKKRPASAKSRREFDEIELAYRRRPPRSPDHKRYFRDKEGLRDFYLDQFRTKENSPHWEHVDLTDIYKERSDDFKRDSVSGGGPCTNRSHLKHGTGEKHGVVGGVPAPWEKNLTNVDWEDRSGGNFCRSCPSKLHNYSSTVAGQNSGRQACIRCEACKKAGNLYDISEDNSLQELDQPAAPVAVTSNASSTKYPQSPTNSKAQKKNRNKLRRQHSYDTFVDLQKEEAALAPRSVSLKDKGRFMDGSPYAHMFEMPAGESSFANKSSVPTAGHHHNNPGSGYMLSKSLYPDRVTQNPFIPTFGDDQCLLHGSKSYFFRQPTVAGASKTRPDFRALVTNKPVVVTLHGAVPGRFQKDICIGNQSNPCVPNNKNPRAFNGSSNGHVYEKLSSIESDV", "test": "Displacement of [3H]ifenprodil from NMDA NR2B receptor in Wistar rat cerebral cortex membrane at 10 uM", "type": "tissue-based"}, "Mus musculus [4]": {"tested_on": "Mus musculus", "test": "Anticonvulsant activity in ip dosed DBA/2 mouse assessed as inhibition of auditory stimulation-induced tonic seizures administered 30 mins before auditory stimulation", "type": "functional", "details": "DBA/2, ip", "how_it_was_run": "as §1"}, "[5]": {"target": "Glutamate receptor ionotropic, NMDA 2B (Rattus norvegicus) (UniProt Q00960)", "test": "Antagonist activity at NMDA NR2B receptor in Wistar rat CA1 pyramidal neurons assessed as reduction of NMDA-induced inward currents at 1 uM at holding potential of -60 mV by patch-clamp technique", "type": "functional, cell-based", "parameters": "scale not given: the % may be the effect or the level left", "details": "Pyramidal neuron", "how_it_was_run": "(§2)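 Rat hippocampal slices; whole-cell currents recorded from single CA1 pyramidal neurons held at -60 mV. Inward current evoked by NMDA (50 µM, 5 s) plus glycine (0.5 µM). Compound bath-perfused at 1, 10 or 100 µM for 5 min. Amplitude taken as peak minus baseline, from at least three consecutive responses in control and in compound. Sets compared by unpaired t-test; percent reduction reported as mean ± SEM.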"}, "[6]": {"target": "Glutamate receptor ionotropic, NMDA 2B (Rattus norvegicus) (UniProt Q00960)", "test": "Antagonist activity at NMDA NR2B receptor in Wistar rat CA1 pyramidal neurons assessed as inhibition of NMDA-induced inward currents at holding potential of -60 mV by patch-clamp technique", "type": "functional, cell-based", "details": "Pyramidal neuron", "how_it_was_run": "as §2"}, "[7]": {"target": "Glutamate receptor ionotropic, NMDA 2B (Rattus norvegicus) (UniProt Q00960)", "test": "Antagonist activity at NMDA NR2B receptor in Wistar rat CA1 pyramidal neurons assessed as reduction of NMDA-induced inward currents at 10 uM at holding potential of -60 mV by patch-clamp technique", "type": "functional, cell-based", "parameters": "scale not given: the % may be the effect or the level left", "details": "Pyramidal neuron", "how_it_was_run": "as §2"}, "[8]": {"target": "Glutamate receptor ionotropic, NMDA 2B (Rattus norvegicus) (UniProt Q00960)", "test": "Antagonist activity at NMDA NR2B receptor in Wistar rat CA1 pyramidal neurons assessed as reduction of NMDA-induced inward currents at 100 uM at holding potential of -60 mV by patch-clamp technique", "type": "functional, cell-based", "parameters": "scale not given: the % may be the effect or the level left", "details": "Pyramidal neuron", "how_it_was_run": "as §2"}}, "data": [{"smiles": "O=C(CN1CCC(Cc2ccccc2)CC1)c1c[nH]c2ccccc12", "values": [{"measurement": "ED50", "setting": "Mus musculus [1]", "value": 22.4, "unit": "µmol/kg"}, {"measurement": "IC50", "setting": "[2]", "value": 769, "unit": "nM"}, {"measurement": "Activity", "setting": "[3]", "value": 89, "unit": "%"}, {"measurement": "ED50", "setting": "Mus musculus [4]", "value": 8.71, "unit": "µmol/kg"}]}, {"smiles": "O=C(Cc1c[nH]c2ccc(Br)cc12)N1CCC(Cc2ccccc2)CC1", "values": [{"measurement": "ED50", "setting": "Mus musculus [1]", "value": 27.3, "unit": "µmol/kg"}, {"measurement": "ED50", "setting": "Mus musculus [4]", "value": 5.42, "unit": "µmol/kg"}]}, {"smiles": "O=C(CCc1c[nH]c2ccccc12)N1CCC(Cc2ccccc2)CC1", "values": [{"measurement": "ED50", "setting": "Mus musculus [1]", "value": "> 100", "unit": "µmol/kg"}, {"measurement": "ED50", "setting": "Mus musculus [4]", "value": 57.6, "unit": "µmol/kg"}]}, {"smiles": "O=C(CN1CCC(Cc2ccccc2)CC1)c1c[nH]c2ccc(Br)cc12", "values": [{"measurement": "ED50", "setting": "Mus musculus [1]", "value": 84.9, "unit": "µmol/kg"}, {"measurement": "ED50", "setting": "Mus musculus [4]", "value": 49.7, "unit": "µmol/kg"}]}, {"smiles": "O=C(Cc1c[nH]c2ccc(O)cc12)N1CCC(Cc2ccccc2)CC1", "values": [{"measurement": "ED50", "setting": "Mus musculus [1]", "value": 45.6, "unit": "µmol/kg"}, {"measurement": "ED50", "setting": "Mus musculus [4]", "value": 13.9, "unit": "µmol/kg"}]}, {"smiles": "O=C(CN1CCC(Cc2ccccc2)CC1)c1c[nH]c2ccc(O)cc12", "values": [{"measurement": "Activity", "setting": "[5]", "value": 23, "unit": "%"}, {"measurement": "ED50", "setting": "Mus musculus [1]", "value": 11.5, "unit": "µmol/kg"}, {"measurement": "Activity", "setting": "[6]", "value": "Dose-dependent effect"}, {"measurement": "Activity", "setting": "[7]", "value": 52, "unit": "%"}, {"measurement": "IC50", "setting": "[2]", "value": 25, "unit": "nM"}, {"measurement": "Ki", "setting": "[2]", "value": 23, "unit": "nM"}, {"measurement": "Activity", "setting": "[8]", "value": 75, "unit": "%"}, {"measurement": "Activity", "setting": "[3]", "value": 92, "unit": "%"}, {"measurement": "ED50", "setting": "Mus musculus [4]", "value": 6.48, "unit": "µmol/kg"}]}, {"smiles": "O=C(Cc1c[nH]c2ccccc12)N1CCC(Cc2ccccc2)CC1", "values": [{"measurement": "ED50", "setting": "Mus musculus [1]", "value": 70.3, "unit": "µmol/kg"}, {"measurement": "ED50", "setting": "Mus musculus [4]", "value": 39.2, "unit": "µmol/kg"}]}, {"smiles": "COc1ccc2[nH]cc(C(=O)C(=O)N3CCC(Cc4ccccc4)CC3)c2c1", "values": [{"measurement": "ED50", "setting": "Mus musculus [1]", "value": "> 100", "unit": "µmol/kg"}, {"measurement": "ED50", "setting": "Mus musculus [4]", "value": 78.8, "unit": "µmol/kg"}]}, {"smiles": "O=C(CN1CCC(Cc2ccccc2)CC1)c1c[nH]c2ncccc12", "values": [{"measurement": "ED50", "setting": "Mus musculus [1]", "value": 88.5, "unit": "µmol/kg"}, {"measurement": "ED50", "setting": "Mus musculus [4]", "value": 32.5, "unit": "µmol/kg"}]}, {"smiles": "COc1ccc2[nH]cc(CC(=O)N3CCC(Cc4ccccc4)CC3)c2c1", "values": [{"measurement": "ED50", "setting": "Mus musculus [1]", "value": 89, "unit": "µmol/kg"}, {"measurement": "ED50", "setting": "Mus musculus [4]", "value": 34.4, "unit": "µmol/kg"}]}, {"smiles": "O=C(C(=O)N1CCC(Cc2ccccc2)CC1)c1c[nH]c2ccc(Br)cc12", "values": [{"measurement": "ED50", "setting": "Mus musculus [1]", "value": "> 100", "unit": "µmol/kg"}, {"measurement": "ED50", "setting": "Mus musculus [4]", "value": 47.9, "unit": "µmol/kg"}]}, {"smiles": "O=C(C(=O)N1CCC(Cc2ccccc2)CC1)c1c[nH]c2ccc(O)cc12", "values": [{"measurement": "ED50", "setting": "Mus musculus [1]", "value": "> 100", "unit": "µmol/kg"}, {"measurement": "IC50", "setting": "[2]", "value": 2660, "unit": "nM"}, {"measurement": "Activity", "setting": "[3]", "value": 77, "unit": "%"}, {"measurement": "ED50", "setting": "Mus musculus [4]", "value": "> 100", "unit": "µmol/kg"}]}, {"smiles": "O=C(C(=O)N1CCC(Cc2ccccc2)CC1)c1c[nH]c2ccccc12", "values": [{"measurement": "ED50", "setting": "Mus musculus [1]", "value": 22.4, "unit": "µmol/kg"}, {"measurement": "Activity", "setting": "[3]", "value": 36, "unit": "%"}, {"measurement": "ED50", "setting": "Mus musculus [4]", "value": 0.95, "unit": "µmol/kg"}]}, {"smiles": "C[C@@H](CN1CCC(Cc2ccccc2)CC1)[C@@H](O)c1ccc(O)cc1", "values": [{"measurement": "ED50", "setting": "Mus musculus [1]", "value": 40, "unit": "µmol/kg"}, {"measurement": "ED50", "setting": "Mus musculus [4]", "value": 10.6, "unit": "µmol/kg"}]}, {"smiles": "O=C(CN1CCN(Cc2ccccc2)CC1)c1c[nH]c2ccccc12", "values": [{"measurement": "ED50", "setting": "Mus musculus [1]", "value": "> 100", "unit": "µmol/kg"}, {"measurement": "ED50", "setting": "Mus musculus [4]", "value": "> 100", "unit": "µmol/kg"}]}, {"smiles": "COc1ccc2[nH]cc(C(=O)CN3CCC(Cc4ccccc4)CC3)c2c1", "values": [{"measurement": "ED50", "setting": "Mus musculus [1]", "value": 59.9, "unit": "µmol/kg"}, {"measurement": "ED50", "setting": "Mus musculus [4]", "value": 36.5, "unit": "µmol/kg"}]}]}
